Measured values: ChEMBL document CHEMBL1629660, “Pharmacodynamics of tigecycline against phenotypically diverse Staphylococcus aureus isolates in a murine thigh model” (Antimicrob Agents Chemother, 2009)

How the values were obtained:
[1] = Cmax in neutropenic ICR mouse infected with Staphylococcus aureus ATCC 29213 at 6.25 mg/kg, sc by HPLC; format: ADME, organism-based; set-up: dose 6.25 mg/kg, route subcutaneous; conditions: in vivo
How it was run: (§1)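 Neutropenic female ICR mice (cyclophosphamide 150 and 100 mg/kg ip, 4 days and 1 day before inoculation), both thighs inoculated im with ~10^7 CFU/ml of ATCC 29213. Single sc doses of 50, 25, 12.5 or 6.25 mg/kg. Cardiac blood taken from groups of six at 8–12 times over 0.5–24 h. Serum measured by HPLC (linear 0.05–5 µg/ml). Two-compartment fit by nonlinear least squares; AUC by trapezoidal rule.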

[2] = Tmax in neutropenic ICR mouse infected with Staphylococcus aureus ATCC 29213 at 50 mg/kg, sc by HPLC; format: ADME, organism-based; set-up: dose 50 mg/kg, route subcutaneous; conditions: in vivo; how it was run: as §1
[3] = r2 for fT>MIC in hospital-acquired methicillin-resistant Staphylococcus aureus isolate 56-infected neutropenic ICR mouse
[4] = Cmax in neutropenic ICR mouse infected with Staphylococcus aureus ATCC 29213 at 12.5 mg/kg, sc by HPLC; format: ADME, organism-based; set-up: dose 12.5 mg/kg, route subcutaneous; conditions: in vivo; how it was run: as §1
[5] = fAUC/MIC in community acquired methicillin-resistant Staphylococcus aureus isolate 147-infected neutropenic ICR mouse at 50% effective exposure index; format: functional
How it was run: (§2)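 Single-dose serum PK in infected neutropenic mice (sc 6.25–50 mg/kg; HPLC; two-compartment fit; AUC by trapezoidal rule; lower doses simulated). Free fraction from ultrafiltration of spiked mouse serum, in triplicate. Free exposures divided by modal MIC and plotted against 24-h log10 CFU change with a sigmoidal Emax model; EI50, EI80 and stasis values read from the fitted curves.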

[6] = fAUC/MIC in methicillin-sensitive Staphylococcus aureus ATCC 29213-infected neutropenic ICR mouse at 50% effective exposure index; format: functional
How it was run: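 fT>MIC, fCmax/MIC and fAUC/MIC were built from the serum pharmacokinetics, protein binding, modal broth-microdilution MIC (triplicate, CLSI) and 24-h thigh CFU change. Each index was fit to a sigmoidal Emax model. EI50, EI80 and stasis exposures were taken from each isolate's curve.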

[7] = AUC (0 to 24 hrs) in neutropenic ICR mouse infected with Staphylococcus aureus ATCC 29213 at 12.5 mg/kg, sc by HPLC; format: ADME, organism-based; set-up: time < 24 hr, dose 12.5 mg/kg, route subcutaneous; conditions: plasma; how it was run: as §1
[8] = Cmax in neutropenic ICR mouse infected with Staphylococcus aureus ATCC 29213 at 50 mg/kg, sc by HPLC; format: ADME, organism-based; set-up: dose 50 mg/kg, route subcutaneous; conditions: in vivo; how it was run: as §1
[9] = test system: Acinetobacter baumannii; experiment: Antimicrobial activity against carbapenem-intermediate,-resistant Acinetobacter baumannii assessed as decrease in bacterial count at 0.8 times of MIC after 48 hrs by time kill analysis; format: functional
[10] = r2 for fT>MIC in community acquired methicillin-resistant Staphylococcus aureus isolate 156-infected neutropenic ICR mouse
[11] = Plasma protein binding in human; format: ADME, cell-free; conditions: read-out: PPB (converted)
[12] = fAUC/MIC in community acquired methicillin-resistant Staphylococcus aureus isolate 156 infected-immunocompetent ICR mouse at 6.25 […], sc QD; format: functional
How it was run: (§3)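 Derived from neutropenic-mouse serum PK (HPLC, two-compartment fit) with ultrafiltration protein-binding correction, divided by modal MIC.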

[13] = AUC (0 to 24 hrs) in neutropenic ICR mouse infected with Staphylococcus aureus ATCC 29213 at 50 mg/kg, sc by HPLC; format: ADME, organism-based; set-up: time < 24 hr, dose 50 mg/kg, route subcutaneous; conditions: plasma; how it was run: as §1
[14] = fAUC/MIC in hospital-acquired methicillin-resistant Staphylococcus aureus isolate 152-infected neutropenic ICR mouse at 80% effective exposure index; format: functional; how it was run: as §2
[15] = fAUC/MIC in community acquired methicillin-resistant Staphylococcus aureus isolate 144-infected neutropenic ICR mouse at 80% effective exposure index; format: functional; how it was run: as §2
[16] = fAUC/MIC in community acquired methicillin-resistant Staphylococcus aureus isolate 156-infected neutropenic ICR mouse at 50% effective exposure index; format: functional; how it was run: as §2
[17] = r2 for fAUC/MIC in methicillin-sensitive Staphylococcus aureus ATCC 29213-infected neutropenic ICR mouse
[18] = test system: Staphylococcus aureus; experiment: Antimicrobial activity against community acquired methicillin-resistant Staphylococcus aureus isolate 156 infected in immunocompetent ICR mouse assessed as reduction in bacterial load at 1.56 […] after 24 hrs; format: functional
How it was run: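 Non-neutropenic ICR mice (no cyclophosphamide). Each thigh inoculated im with 0.1 ml of ~10^8 CFU/ml. Tigecycline given sc once daily at 1.56, 3.13, 6.25 or 12.5 mg/kg starting 2 h post-infection, 3 mice/group. Thighs harvested at 24 h, homogenized, plated on blood agar; log10 CFU change vs 0-h controls.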

[19] = fAUC/MIC in methicillin-sensitive Staphylococcus aureus ATCC 25923-infected neutropenic ICR mouse at 80% effective exposure index; format: functional
[20] = Protein binding in methicillin-sensitive Staphylococcus aureus ATCC 29213-infected neutropenic ICR mouse serum at 12.5 mg/kg, sc by HPLC; format: ADME, organism-based; set-up: dose 12.5 mg/kg, route subcutaneous; conditions: read-out: PB (converted)
[21] = Protein binding in methicillin-sensitive Staphylococcus aureus ATCC 29213-infected neutropenic ICR mouse serum at 6.25 mg/kg, sc by HPLC; format: ADME, organism-based; set-up: dose 6.25 mg/kg, route subcutaneous; conditions: read-out: PB (converted)
[22] = fAUC/MIC in community acquired methicillin-resistant Staphylococcus aureus isolate 156 infected-immunocompetent ICR mouse at 12.5 […], sc QD; format: functional; how it was run: as §3
[23] = test system: Serum; experiment: fAUC in serum of methicillin-sensitive Staphylococcus aureus ATCC 29213-infected neutropenic ICR mouse at 1.56 to 400 mg/kg, sc by HPLC; format: ADME, organism-based; set-up: dose 1.56-400 mg/kg, route subcutaneous; conditions: in vivo
[24] = r2 for fCmax/MIC in methicillin-sensitive Staphylococcus aureus ATCC 29213-infected neutropenic ICR mouse
[25] = test system: Acinetobacter baumannii; experiment: Antimicrobial activity against carbapenem-intermediate,-resistant Acinetobacter baumannii assessed as decrease in bacterial count at 0.6 times of MIC after 24 hrs by time kill analysis; format: functional
[26] = test system: Staphylococcus aureus; experiment: Antimicrobial activity against methicillin-sensitive Staphylococcus aureus ATCC 25923 infected in neutropenic ICR mouse assessed as change in bacterial load after 24 hrs; format: functional
How it was run: (§4)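 Female ICR mice (~25 g) made neutropenic with cyclophosphamide 150 and 100 mg/kg ip, 4 and 1 days before infection. Each thigh inoculated im with 0.1 ml of ~10^7 CFU/ml from an overnight subculture. Tigecycline sc (0.2 ml) given 2 h later as single or multiple doses of 1.56–50 mg/kg, 1.56–400 mg/kg/day, 3 mice/group. Saline-injected controls. Thighs harvested at 24 h, homogenized in saline, plated on blood agar; log10 CFU change vs 0-h controls.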

[27] = test system: Staphylococcus aureus; experiment: Antimicrobial activity against community acquired methicillin-resistant Staphylococcus aureus isolate 147 infected in neutropenic ICR mouse assessed as change in bacterial load after 24 hrs; format: functional; how it was run: as §4
[28] = Protein binding in methicillin-sensitive Staphylococcus aureus ATCC 29213-infected neutropenic ICR mouse serum at 12 µg/ml by HPLC; conditions: read-out: PB (converted)
[29] = r2 for fT>MIC in hospital-acquired methicillin-resistant Staphylococcus aureus isolate 152-infected neutropenic ICR mouse

CN(C)c1cc(NC(=O)CNC(C)(C)C)c(O)c2c1C[C@H]1C[C@H]3[C@H](N(C)C)C(O)=C(C(N)=O)C(=O)[C@@]3(O)C(O)=C1C2=O [TIGECYCLINE]
Cmax [1]: 1680 ng/mL
Tmax [2]: 44.4 min
r2 [3]: 0.341%
Cmax [4]: 2380 ng/mL
fAUC/MIC [5]: 1.5
fAUC/MIC [6]: 0.6
AUC(0-t) at 24 h [7]: 9100 ng·h/mL
Cmax [8]: 12200 ng/mL
log10cfu [9]: 3.5
r2 [10]: 0.894%
fraction unbound [11]: 0.29
fAUC/MIC [12]: 7.2
AUC(0-t) at 24 h [13]: 49200 ng·h/mL
fAUC/MIC [14]: 2.8
fAUC/MIC [15]: 3.2
fAUC/MIC [16]: 5.1
r2 [17]: 0.983
log10cfu [18]: 1.6
fAUC/MIC [19]: 7
fraction unbound [20]: 0.121
fraction unbound [21]: 0.188
fAUC/MIC [22]: 8.8
fAUC [23]: 200 ng·h/mL
r2 [24]: 0.974
log10cfu [25]: 1.5
log10CFU/ml [26]: 1.4
log10CFU/ml [27]: 1.8
fraction unbound [28]: 0.08
r2 [29]: 0.511%
